# Reference: ChEMBL document CHEMBL4699498 (J Med Chem, 2020)
# The source made the active and inactive calls. No cut-off for these calls is given here.
# Columns and labels:
# MDA-MB-436 = assay: Antiproliferative activity against human MDA-MB-436 cells assessed as cell growth inhibition incubated for 7 days by CCK-8 assay; format: functional, cell-based; conditions: MDA-MB-436, 168 h
# Summary of the method: (§1)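 Cells were sub-cultured at least twice and seeded for 24 h before dosing. Compounds came from 10 mM DMSO stocks, given as 10 points of 3-fold serial dilution starting at 10-20 μM. Incubation was about 7 days (Capan-1 13 days) at 37 °C, 5% CO2. Read-out was CCK-8 absorbance at 450 nm, as % growth versus DMSO wells (duplicate wells). IC50 was fitted by nonlinear regression; three independent experiments.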
# CAPAN-1 = assay: Antiproliferative activity against human CAPAN-1 cells assessed as cell growth inhibition incubated for 13 days by CCK-8 assay; format: functional, cell-based; conditions: CAPAN-1, 312 h; summary of the method: as §1
# [1] = target: von Hippel-Lindau disease tumor suppressor/Poly [ADP-ribose] polymerase 1 (Homo sapiens) (UniProt P09874+P40337); assay: Protac activity at VHL/PARP1 in human MDA-MB-436 cells assessed as reduction in PARP1 protein level at 1 uM incubated for 24 hrs by western blot analysis; format: cell-based
# von Hippel-Lindau disease tumor suppressor/Poly [ADP-ribose] polymerase 1 (Homo sapiens), sequence (P09874 whole entry, looked up): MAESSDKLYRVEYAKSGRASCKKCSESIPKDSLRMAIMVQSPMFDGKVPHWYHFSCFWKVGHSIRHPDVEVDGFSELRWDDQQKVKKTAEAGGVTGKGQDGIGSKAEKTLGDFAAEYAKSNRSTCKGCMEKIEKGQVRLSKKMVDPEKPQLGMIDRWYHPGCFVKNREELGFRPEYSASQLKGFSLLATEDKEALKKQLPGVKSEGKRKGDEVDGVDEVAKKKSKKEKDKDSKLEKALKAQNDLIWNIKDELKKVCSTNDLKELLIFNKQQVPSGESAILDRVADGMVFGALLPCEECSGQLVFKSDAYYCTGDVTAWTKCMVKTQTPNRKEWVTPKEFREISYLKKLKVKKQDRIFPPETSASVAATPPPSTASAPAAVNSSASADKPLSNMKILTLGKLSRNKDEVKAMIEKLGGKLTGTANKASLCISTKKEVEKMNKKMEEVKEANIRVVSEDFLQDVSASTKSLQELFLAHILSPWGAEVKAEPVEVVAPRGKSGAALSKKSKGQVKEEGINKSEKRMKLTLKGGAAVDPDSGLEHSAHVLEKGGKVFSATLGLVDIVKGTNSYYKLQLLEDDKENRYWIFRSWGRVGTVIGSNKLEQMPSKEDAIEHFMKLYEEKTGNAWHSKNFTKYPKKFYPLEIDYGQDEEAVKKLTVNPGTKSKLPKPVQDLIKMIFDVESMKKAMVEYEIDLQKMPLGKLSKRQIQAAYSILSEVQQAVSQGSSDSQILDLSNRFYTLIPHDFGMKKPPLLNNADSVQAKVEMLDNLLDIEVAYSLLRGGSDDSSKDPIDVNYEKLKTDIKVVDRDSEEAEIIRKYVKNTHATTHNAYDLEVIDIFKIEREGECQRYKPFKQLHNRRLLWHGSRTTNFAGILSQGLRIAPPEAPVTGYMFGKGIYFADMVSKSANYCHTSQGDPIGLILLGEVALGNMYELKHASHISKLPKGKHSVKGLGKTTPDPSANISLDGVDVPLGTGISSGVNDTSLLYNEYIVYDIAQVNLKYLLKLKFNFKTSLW
# von Hippel-Lindau disease tumor suppressor/Poly [ADP-ribose] polymerase 1 (Homo sapiens), sequence (P40337 whole entry, looked up): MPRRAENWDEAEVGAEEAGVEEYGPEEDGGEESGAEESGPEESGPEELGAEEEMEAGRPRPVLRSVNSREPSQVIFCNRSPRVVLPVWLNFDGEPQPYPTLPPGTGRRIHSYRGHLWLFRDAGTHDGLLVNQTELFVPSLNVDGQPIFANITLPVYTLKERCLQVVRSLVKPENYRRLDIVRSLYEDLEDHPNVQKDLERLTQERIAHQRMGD
# [2] = target: T1, Protein cereblon/Poly [ADP-ribose] polymerase 1 (Homo sapiens, UniProt P09874+Q96SW2); assay: Protac activity at CRBN/PARP1 in human SW620 cells assessed as reduction in PARP1 protein level at 0.01 to 10 uM incubated for 12 hrs by western blot analysis; format: cell-based; conditions: SW-620, dose microM 0.01-10, time 12.0 hrs
# T1 sequence (P09874 2-1014 limits assumed): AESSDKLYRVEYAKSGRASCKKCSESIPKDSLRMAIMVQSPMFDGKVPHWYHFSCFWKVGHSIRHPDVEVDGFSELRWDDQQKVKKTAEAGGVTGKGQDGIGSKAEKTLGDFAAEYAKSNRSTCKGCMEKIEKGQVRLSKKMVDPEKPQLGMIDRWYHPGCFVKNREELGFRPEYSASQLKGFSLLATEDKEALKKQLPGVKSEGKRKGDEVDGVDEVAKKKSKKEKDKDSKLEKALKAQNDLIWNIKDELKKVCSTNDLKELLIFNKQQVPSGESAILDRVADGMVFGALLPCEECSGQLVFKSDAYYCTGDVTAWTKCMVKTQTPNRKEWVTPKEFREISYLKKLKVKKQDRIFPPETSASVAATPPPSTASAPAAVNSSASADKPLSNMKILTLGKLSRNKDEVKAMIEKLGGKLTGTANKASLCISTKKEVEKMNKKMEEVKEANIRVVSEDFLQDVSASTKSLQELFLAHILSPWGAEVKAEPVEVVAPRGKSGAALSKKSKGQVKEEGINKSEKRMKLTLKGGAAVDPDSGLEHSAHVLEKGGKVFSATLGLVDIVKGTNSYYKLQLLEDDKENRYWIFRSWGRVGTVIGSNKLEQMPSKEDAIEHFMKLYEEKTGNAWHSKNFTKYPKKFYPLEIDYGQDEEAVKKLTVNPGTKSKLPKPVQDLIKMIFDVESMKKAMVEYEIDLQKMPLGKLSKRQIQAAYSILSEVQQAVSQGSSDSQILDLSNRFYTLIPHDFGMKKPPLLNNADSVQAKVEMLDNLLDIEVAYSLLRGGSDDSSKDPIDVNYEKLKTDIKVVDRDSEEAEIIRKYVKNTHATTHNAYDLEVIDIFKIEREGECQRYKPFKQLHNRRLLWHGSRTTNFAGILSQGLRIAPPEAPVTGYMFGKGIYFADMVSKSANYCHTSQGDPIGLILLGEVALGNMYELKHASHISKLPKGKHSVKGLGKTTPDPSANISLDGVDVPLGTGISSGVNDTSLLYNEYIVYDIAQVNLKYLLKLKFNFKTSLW
# T1 sequence (Q96SW2 whole entry partner): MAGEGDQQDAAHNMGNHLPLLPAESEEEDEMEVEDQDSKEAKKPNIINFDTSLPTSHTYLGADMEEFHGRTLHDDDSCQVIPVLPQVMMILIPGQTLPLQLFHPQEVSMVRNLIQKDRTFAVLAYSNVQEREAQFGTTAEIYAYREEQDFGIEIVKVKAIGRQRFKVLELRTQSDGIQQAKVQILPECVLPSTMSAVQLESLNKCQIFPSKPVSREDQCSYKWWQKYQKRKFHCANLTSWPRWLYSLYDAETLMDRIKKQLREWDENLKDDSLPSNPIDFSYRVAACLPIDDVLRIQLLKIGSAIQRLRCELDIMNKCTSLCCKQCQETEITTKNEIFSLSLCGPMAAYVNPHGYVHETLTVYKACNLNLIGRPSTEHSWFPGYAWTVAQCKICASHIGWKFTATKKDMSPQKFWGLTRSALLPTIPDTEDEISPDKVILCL
# Summary of the method: (§2)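 MDA-MB-436 or SW620 cells dosed at 1, 10, 100, 1000 nM and 10 µM for 12 h; PARP1 assessed by western blot of RIPA lysates (20-30 µg protein), β-tubulin as loading control.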
# [3] = target: T1, Protein cereblon/Poly [ADP-ribose] polymerase 1; assay: Protac activity at CRBN/PARP1 in human MDA-MB-436 cells assessed as reduction in PARP1 protein level at 0.01 to 10 uM incubated for 12 hrs by western blot analysis; format: cell-based; conditions: dose microM 0.01-10, time 12.0 hrs; summary of the method: as §2
# [4] = target: T1, Protein cereblon/Poly [ADP-ribose] polymerase 1; assay: Protac activity at CRBN/PARP1 in human MDA-MB-436 cells assessed as induction of PARP1 degradation at 100 nM incubated for 24 hrs by Western blot analysis relative to control; format: cell-based
# Summary of the method: (§3)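 MDA-MB-436 cells (RPMI-1640, 10% FBS) seeded 24 h, then exposed to compound at 1, 10, 100 and 1000 nM for 24 h. Lysates in RIPA with protease inhibitors, 20-30 µg protein by SDS-PAGE, PARP1 immunoblot with β-tubulin loading control; PARP1/β-tubulin ratio normalized to DMSO control set at 100.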
# [5] = target: T1, Protein cereblon/Poly [ADP-ribose] polymerase 1; assay: Protac activity at CRBN/PARP1 in human MDA-MB-436 cells assessed as induction of PARP1 degradation at 10 nM incubated for 24 hrs by Western blot analysis relative to control; format: cell-based; summary of the method: as §3
# [6] = target: T1, Protein cereblon/Poly [ADP-ribose] polymerase 1; assay: Protac activity at CRBN/PARP1 in human MDA-MB-436 cells assessed as induction of PARP1 degradation at 1 uM incubated for 24 hrs by Western blot analysis relative to control; format: cell-based; summary of the method: as §3
# [7] = target: T1, Protein cereblon/Poly [ADP-ribose] polymerase 1; assay: Protac activity at CRBN/PARP1 in human MDA-MB-436 cells assessed as induction of PARP1 degradation at 1 to 1000 nM incubated for 24 hrs by Western blot analysis; format: cell-based; conditions: dose nM 1-1000, time 24.0 hrs
# Summary of the method: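 PARP1 immunoblot of MDA-MB-436 lysates after 24 h exposure at 1, 10, 100 and 1000 nM; RIPA lysis, 20-30 µg protein per lane, β-tubulin as loading control, band density normalized to DMSO control.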
# [8] = target: Poly [ADP-ribose] polymerase 1 (Homo sapiens, UniProt P09874); assay: Inhibition of recombinant human C-terminal His-tagged PARP1 expressed in Sf9 insect cells preincubated for 20 mins in presence of activated DNA followed by […] addition and further incubated for 2 hrs by chemiluminescence assay
# Poly [ADP-ribose] polymerase 1, sequence (P09874 whole entry): as the sequence (P09874 whole entry, looked up) above
# [9] = target: T1, Protein cereblon/Poly [ADP-ribose] polymerase 1; assay: Protac activity at CRBN/PARP1 in human Capan1 cells assessed as induction of PARP1 degradation at 1 to 1000 nM incubated for 24 hrs by Western blot analysis; format: cell-based; conditions: CAPAN-1, dose nM 1-1000, time 24.0 hrs
# Summary of the method: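 Capan-1 cells were treated 24 h (1-1000 nM, or a wider dose range for DC50). Lysis was in RIPA buffer with protease inhibitors, and 20-30 μg protein was blotted. PARP1 was normalized to β-tubulin and to DMSO control, quantified by densitometry. DC50 came from two independent experiments.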
# [10] = Acute toxicity in Balb/c mouse xenografted with SW-620 cells assessed as mean weight loss at 50 mg/kg, po qd administered for 5 days measured on day 6 relative to control; format: organism-based; conditions: in vivo, 144 h, time 6 day
# SW-620 = assay: Antitumor activity against SW-620 cells xenografted in Balb/c mouse assessed as tumor growth suppression at 50 mg/kg, po administered once daily for 5 days; format: functional, organism-based; conditions: time 5.0 day
# Summary of the method: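 Male BALB/c nude mice carried SW620 xenografts (6×10^6 cells s.c.), randomized at ~150 mm³ (6 per group). TMZ 50 mg/kg was given orally once daily on days 0-4, 45 min after the partner drug. Partners were 5 or 10 mg/kg intraperitoneally or 10 mg/kg by oral gavage, daily for 5 days. Vehicle was 5% DMSO/20% PEG400/10% Cremophor EL/65% saline. Tumor volume and body weight were recorded 2-3 times weekly.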
Structure (SMILES),IC50 (MDA-MB-436) [nM],IC50 (CAPAN-1) [nM],further results
O=C(CCCNC(=O)COc1cccc2c1C(=O)N(C1CCC(=O)NC1=O)C2=O)NCCCCCC(=O)N1CCN(C(=O)c2cc(Cc3n[nH]c(=O)c4ccccc34)ccc2F)CC1 (stereo unspecified),1200,3100,–
O=C(COc1cccc2c1C(=O)N(C1CCC(=O)NC1=O)C2=O)NCCCC(=O)N1CCN(C(=O)c2cc(Cc3n[nH]c(=O)c4ccccc34)ccc2F)CC1 (stereo unspecified),> 10000,> 10000,–
Cc1ncsc1-c1ccc(CNC(=O)[C@@H]2C[C@@H](O)CN2C(=O)[C@@H](NC(=O)CNC(=O)CCCCCCCCCCC(=O)N2CCN(C(=O)c3cc(Cc4n[nH]c(=O)c5ccccc45)ccc3F)CC2)C(C)(C)C)cc1,1200,1600,Activity [1]: inactive
CN(CCOCCOCCOCCOCCOCCOCCNc1cccc2c1C(=O)N(C1CCC(=O)NC1=O)C2=O)Cc1ccc(-c2[nH]c3cc(F)cc4c3c2CCNC4=O)cc1 (stereo unspecified),710,950,Activity [2]: Active; Activity [3]: Active
O=C(CCCNC(=O)COc1cccc2c1C(=O)N(C1CCC(=O)NC1=O)C2=O)NCCCC(=O)N1CCN(C(=O)c2cc(Cc3n[nH]c(=O)c4ccccc34)ccc2F)CC1 (stereo unspecified),5300,> 10000,–
O=C(COc1cccc2c1C(=O)N(C1CCC(=O)NC1=O)C2=O)NCCCCCC(=O)N1CCN(C(=O)c2cc(Cc3n[nH]c(=O)c4ccccc34)ccc2F)CC1 (stereo unspecified),9400,> 10000,–
Cc1ncsc1-c1ccc(CNC(=O)[C@@H]2C[C@@H](O)CN2C(=O)[C@@H](NC(=O)CCCCCNC(=O)CCCCCCCCCCC(=O)N2CCN(C(=O)c3cc(Cc4n[nH]c(=O)c5ccccc45)ccc3F)CC2)C(C)(C)C)cc1,120,170,Activity [1]: inactive
O=C(CCCCC(=O)N1CCN(C(=O)c2cc(Cc3n[nH]c(=O)c4ccccc34)ccc2F)CC1)NCCNc1cccc2c1C(=O)N(C1CCC(=O)NC1=O)C2=O (stereo unspecified),> 10000,> 10000,–
O=C(CCCCCCCCCCC(=O)N1CCN(C(=O)c2cc(Cc3n[nH]c(=O)c4ccccc34)ccc2F)CC1)NCCNc1cccc2c1CN(C1CCC(=O)NC1=O)C2=O (stereo unspecified),92,194,–
O=C(CCCNC(=O)CNc1cccc2c1C(=O)N(C1CCC(=O)NC1=O)C2=O)NCCCCCC(=O)N1CCN(C(=O)c2cc(Cc3n[nH]c(=O)c4ccccc34)ccc2F)CC1 (stereo unspecified),2200,7100,–
O=C(CCCCCCC(=O)N1CCN(C(=O)c2cc(Cc3n[nH]c(=O)c4ccccc34)ccc2F)CC1)NCCNc1cccc2c1C(=O)N(C1CCC(=O)NC1=O)C2=O (stereo unspecified),830,4100,–
O=C(CCCCCNC(=O)COc1cccc2c1C(=O)N(C1CCC(=O)NC1=O)C2=O)NCCCCCC(=O)N1CCN(C(=O)c2cc(Cc3n[nH]c(=O)c4ccccc34)ccc2F)CC1 (stereo unspecified),950,1500,–
CN1C(=O)CCC(N2C(=O)c3cccc(NCCNC(=O)CCCCCCCCCCC(=O)N4CCN(C(=O)c5cc(Cc6n[nH]c(=O)c7ccccc67)ccc5F)CC4)c3C2=O)C1=O (stereo unspecified),–,–,Activity [7]: inactive; IC50 [8]: 2.64 nM; Activity [9]: inactive
O=C(CCCCCCCCCCC(=O)N1CCN(C(=O)c2cc(Cc3n[nH]c(=O)c4ccccc34)ccc2F)CC1)NCCCOCCOCCOCCCNc1cccc2c1C(=O)N(C1CCC(=O)NC1=O)C2=O (stereo unspecified),65,154,–
Cn1nnc2c(C(N)=O)ncn2c1=O [TEMOZOLOMIDE],–,–,Activity [10]: 9%; Activity (SW-620): Active
O=C(CCCCCCCCC(=O)N1CCN(C(=O)c2cc(Cc3n[nH]c(=O)c4ccccc34)ccc2F)CC1)NCCNc1cccc2c1C(=O)N(C1CCC(=O)NC1=O)C2=O (stereo unspecified),123,495,–
O=C(CCCCCNC(=O)COc1cccc2c1C(=O)N(C1CCC(=O)NC1=O)C2=O)NCCCC(=O)N1CCN(C(=O)c2cc(Cc3n[nH]c(=O)c4ccccc34)ccc2F)CC1 (stereo unspecified),1900,8700,–
Cc1ncsc1-c1ccc(CNC(=O)[C@@H]2C[C@@H](O)CN2C(=O)[C@@H](NC(=O)CCCNC(=O)CCCCCCCCCCC(=O)N2CCN(C(=O)c3cc(Cc4n[nH]c(=O)c5ccccc45)ccc3F)CC2)C(C)(C)C)cc1,680,870,Activity [1]: inactive
O=C(CCCCCNC(=O)CNc1cccc2c1C(=O)N(C1CCC(=O)NC1=O)C2=O)NCCCCCC(=O)N1CCN(C(=O)c2cc(Cc3n[nH]c(=O)c4ccccc34)ccc2F)CC1 (stereo unspecified),1700,2200,–

# Further compounds by falling IC50 (MDA-MB-436), results first:
IC50 (MDA-MB-436) [nM],Structure (SMILES),IC50 (CAPAN-1) [nM],further results
64,O=C(CCCCCCCCCCC(=O)N1CCN(C(=O)c2cc(Cc3n[nH]c(=O)c4ccccc34)ccc2F)CC1)NCCOCCOCCNc1cccc2c1C(=O)N(C1CCC(=O)NC1=O)C2=O (stereo unspecified),134,–
54,Cc1ncsc1-c1ccc(CNC(=O)[C@@H]2C[C@@H](O)CN2C(=O)[C@@H](NC(=O)CCCCCCCCCCC(=O)N2CCN(C(=O)c3cc(Cc4n[nH]c(=O)c5ccccc45)ccc3F)CC2)C(C)(C)C)cc1,87,Activity [1]: inactive
47,O=C(CCCCCCCCCCC(=O)N1CCN(C(=O)c2cc(Cc3n[nH]c(=O)c4ccccc34)ccc2F)CC1)NCCOCCNc1cccc2c1C(=O)N(C1CCC(=O)NC1=O)C2=O (stereo unspecified),120,–
42,O=C(CCCCCCCCCCC(=O)N1CCN(C(=O)c2cc(Cc3n[nH]c(=O)c4ccccc34)ccc2F)CC1)NCCCCCCNc1cccc2c1C(=O)N(C1CCC(=O)NC1=O)C2=O (stereo unspecified),110,–
39,O=C(CCCCCCCCCCC(=O)N1CCN(C(=O)c2cc(Cc3n[nH]c(=O)c4ccccc34)ccc2F)CC1)NCCCCNc1cccc2c1C(=O)N(C1CCC(=O)NC1=O)C2=O (stereo unspecified),131,Activity [4]: 90.5%; Activity [5]: 70%; Activity [6]: 45%
35,O=C(CCCCCCCCCCC(=O)N1CCN(C(=O)c2cc(Cc3n[nH]c(=O)c4ccccc34)ccc2F)CC1)NCCNc1ccc2c(c1)C(=O)N(C1CCC(=O)NC1=O)C2=O (stereo unspecified),159,–
29,O=C(CCCCCCCCCC(=O)N1CCN(C(=O)c2cc(Cc3n[nH]c(=O)c4ccccc34)ccc2F)CC1)NCCNc1cccc2c1C(=O)N(C1CCC(=O)NC1=O)C2=O (stereo unspecified),264,–
25,O=C(CCCCCCCCCCCCC(=O)N1CCN(C(=O)c2cc(Cc3n[nH]c(=O)c4ccccc34)ccc2F)CC1)NCCNc1cccc2c1C(=O)N(C1CCC(=O)NC1=O)C2=O (stereo unspecified),118,–
21,O=C(CCCCCCCCCCCC(=O)N1CCN(C(=O)c2cc(Cc3n[nH]c(=O)c4ccccc34)ccc2F)CC1)NCCNc1cccc2c1C(=O)N(C1CCC(=O)NC1=O)C2=O (stereo unspecified),87,–
